Data: ChEMBL document CHEMBL4425129, “Exploring Basic Tail Modifications of Coumarin-Based Dual Acetylcholinesterase-Monoamine Oxidase B Inhibitors: Identification of Water-Soluble, Brain-Permeant Neuroprotective Multitarget Agents” (J Med Chem, 2016)
Active and inactive are the calls of the source. No cut-off for these calls is given here.

Legend:
[1] = Efflux ratio of apparent permeability across basolateral to apical side over apical to basolateral side in MDCK2-MDR1 cells at 5 to 75 uM by UV-visible spectroscopic method; type: ADME, cell-based, Canis lupus familiaris; conditions: dog, MDCK-MDR1
How it was run: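 Canine kidney MDCKII-MDR1 cells (retrovirally transfected with human MDR1 cDNA), cultured in DMEM and seeded at 100000 cells/cm2 on 0.4 µm-pore Transwell inserts. […] Apical-to-basolateral and basolateral-to-apical transport were measured, with compound quantified by UV-vis absorbance against PBS calibration curves (5–75 µM). ER = Papp BL-AP / Papp AP-BL. Triplicates, three experiments.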

SH-SY5Y [2] = experiment: Cytotoxicity against human SH-SY5Y cells assessed as inhibition of cell growth after 24 hrs by MTT assay; type: cell-based
How it was run: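 SH-SY5Y cells exposed 24 h at 37 °C to 0.1, 1, 5, 10 and 50 µM; viability read by MTT at 570 nm versus untreated cells. […] Means ± SD, n = 3.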

SH-SY5Y [3] = experiment: Neuroprotective activity against oligomycin-A-induced oxidative injury in human SH-SY5Y cells assessed as increase in cell viability at 1 uM after 24 hrs by MTT assay; type: functional, cell-based
How it was run: (§1)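 SH-SY5Y cells incubated 24 h with compound at 1 or 10 µM together with H2O2 300 µM, oligomycin-A 10 µM or rotenone 20 µM. Viability by MTT, as % of cells given neither insult nor compound. Triplicates, three repeats; mean ± SD; two-way ANOVA with Bonferroni post hoc test.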

[4] = Apparent permeability across apical to basolateral side in MDCK2-MDR1 cells at 5 to 75 uM by UV-visible spectroscopic method; type: ADME, cell-based, Canis lupus familiaris; conditions: dog, MDCK-MDR1
How it was run: (§2)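 Acceptor concentrations measured by UV–visible spectroscopy against PBS calibration curves linear over 5–75 µM. Papp (cm/sec) = (VA/(area × time)) × ([drug]acceptor/[drug]initial). Triplicates, three experiments.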

[5] = Lipophilicity index, Log K of the compound at 1 mM by RP-HPLC method; type: physicochemical; conditions: 1000 µM
Acetylcholinesterase [6] = target: T1, Acetylcholinesterase (Electrophorus electricus, UniProt O42275); experiment: Inhibition of electric eel AChE using acetylthiocholine iodide as substrate preincubated for 20 mins followed by substrate addition measured for 5 mins by spectrophotometric Ellman's method
[7] = target: Cholinesterase (Equus caballus) (UniProt P81908); experiment: Inhibition of equine serum BChE at 10 uM using butyrylthiocholine iodide as substrate preincubated for 20 mins followed by substrate addition measured for 5 mins by spectrophotometric Ellman's method relative to control
How it was run: (§3)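 BChE from equine serum (13 U/mg), Ellman spectrophotometric method run in 96-well format. Seven inhibitor concentrations, 10^-4 to 10^-10 M, each in triplicate. IC50 from non-linear regression of response against log(concentration). […] Mean of three independent experiments.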

[8] = target: T2, Amine oxidase [flavin-containing] B (Homo sapiens, UniProt P27338); experiment: Inhibition of human recombinant MAOB expressed in microsomes of baculovirus-infected insect cell using kynuramine as substrate preincubated for 20 mins followed by protein addition measured after 30 mins by fluorescence assay
T2 sequence (P27338 whole entry): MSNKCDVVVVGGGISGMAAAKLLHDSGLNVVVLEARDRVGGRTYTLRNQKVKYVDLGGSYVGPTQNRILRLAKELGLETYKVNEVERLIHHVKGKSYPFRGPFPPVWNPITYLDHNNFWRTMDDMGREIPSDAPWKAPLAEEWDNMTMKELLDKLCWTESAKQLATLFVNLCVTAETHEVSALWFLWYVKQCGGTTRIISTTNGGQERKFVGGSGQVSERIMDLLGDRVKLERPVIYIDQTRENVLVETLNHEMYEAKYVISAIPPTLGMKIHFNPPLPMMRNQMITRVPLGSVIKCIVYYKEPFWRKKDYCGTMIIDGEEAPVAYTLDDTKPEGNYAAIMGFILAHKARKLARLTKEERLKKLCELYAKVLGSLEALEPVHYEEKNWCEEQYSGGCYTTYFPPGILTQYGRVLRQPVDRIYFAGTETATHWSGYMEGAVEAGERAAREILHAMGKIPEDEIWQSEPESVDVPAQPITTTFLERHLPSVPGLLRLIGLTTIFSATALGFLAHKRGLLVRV

[9] = Kinetic aqueous solubility of the compound in Tris-HCl buffer at pH 7.4 by turbidimetric method; type: physicochemical; conditions: for log(Kinetic_solubility): buffer
How it was run: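 DMSO stocks added in portions to 50 mM Tris-HCl pH 7.4 at room temperature. Light scattering read as UV absorbance increase at 580–780 nm; solubility from a bilinear fit of absorbance versus µL DMSO. Reported as logS (mol/L), mean ± SEM of three independent assays.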

[10] = target: T3, Amine oxidase [flavin-containing] A (Homo sapiens, UniProt P21397); experiment: Inhibition of human recombinant MAOA expressed in microsomes of baculovirus-infected insect cell using kynuramine as substrate preincubated for 20 mins followed by protein addition measured after 30 mins by fluorescence assay
T3 sequence (P21397 whole entry): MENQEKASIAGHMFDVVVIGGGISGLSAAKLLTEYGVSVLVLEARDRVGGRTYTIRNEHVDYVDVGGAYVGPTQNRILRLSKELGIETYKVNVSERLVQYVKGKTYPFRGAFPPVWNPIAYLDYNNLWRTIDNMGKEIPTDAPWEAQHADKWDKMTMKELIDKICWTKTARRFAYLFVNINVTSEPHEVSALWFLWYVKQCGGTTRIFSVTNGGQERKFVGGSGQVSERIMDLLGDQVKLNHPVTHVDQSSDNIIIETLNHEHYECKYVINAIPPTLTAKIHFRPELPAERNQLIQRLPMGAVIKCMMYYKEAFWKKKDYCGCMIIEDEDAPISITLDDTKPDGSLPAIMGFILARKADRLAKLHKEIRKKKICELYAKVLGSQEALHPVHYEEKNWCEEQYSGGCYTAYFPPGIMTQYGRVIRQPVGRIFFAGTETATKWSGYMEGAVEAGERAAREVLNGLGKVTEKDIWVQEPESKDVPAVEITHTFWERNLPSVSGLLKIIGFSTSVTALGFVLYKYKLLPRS
How it was run: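 Recombinant human MAO A (baculovirus-infected insect cell microsomes) with kynuramine substrate; inhibitor preincubated 20 min at 37 °C, enzyme then added and incubated 30 min more. Fluorescence at ex/em 320/400 nm. Triplicates, three independent experiments.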

[11] = Apparent permeability across basolateral to apical side in MDCK2-MDR1 cells at 5 to 75 uM by UV-visible spectroscopic method; type: ADME, cell-based, Canis lupus familiaris; conditions: dog, MDCK-MDR1; how it was run: as §2
SH-SY5Y [12] = experiment: Neuroprotective activity against rotenone-induced oxidative injury in human SH-SY5Y cells assessed as increase in cell viability at 1 uM after 24 hrs by MTT assay; type: functional, cell-based; how it was run: as §1
SH-SY5Y [13] = experiment: Neuroprotective activity against rotenone-induced oxidative injury in human SH-SY5Y cells assessed as increase in cell viability at 10 uM after 24 hrs by MTT assay; type: functional, cell-based; how it was run: as §1
SH-SY5Y [14] = experiment: Neuroprotective activity against oligomycin-A-induced oxidative injury in human SH-SY5Y cells assessed as increase in cell viability at 10 uM after 24 hrs by MTT assay; type: functional, cell-based; how it was run: as §1
SH-SY5Y [15] = experiment: Neuroprotective activity against H2O2-induced oxidative injury in human SH-SY5Y cells assessed as increase in cell viability at 1 to 10 uM after 24 hrs by MTT assay; type: functional, cell-based; how it was run: as §1
[16] = target: T3, Amine oxidase [flavin-containing] A; experiment: Inhibition of human recombinant MAOA expressed in microsomes of baculovirus-infected insect cell at 10 uM using kynuramine as substrate preincubated for 20 mins followed by protein addition measured after 30 mins by fluorescence assay relative to control; conditions: 0.5 h
How it was run: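 Recombinant human MAO A (baculovirus-infected insect cell microsomes) with kynuramine substrate; inhibitor preincubated 20 min at 37 °C, enzyme then added and incubated 30 min more. Fluorescence at ex/em 320/400 nm. […] Triplicates, three independent experiments.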

Acetylcholinesterase [17] = target: T1, Acetylcholinesterase; experiment: Mixed-type inhibition of electric eel AChE using S-acetylthiocholine as substrate preincubated for 20 mins followed by substrate addition measured for 5 mins by Lineweaver-Burk plot method
Cholinesterase = Cholinesterase (Equus caballus, UniProt P81908); experiment: Inhibition of equine serum BChE using butyrylthiocholine iodide as substrate preincubated for 20 mins followed by substrate addition measured for 5 mins by spectrophotometric Ellman's method; how it was run: as §3
Cholinesterase, sequence (P81908 whole entry): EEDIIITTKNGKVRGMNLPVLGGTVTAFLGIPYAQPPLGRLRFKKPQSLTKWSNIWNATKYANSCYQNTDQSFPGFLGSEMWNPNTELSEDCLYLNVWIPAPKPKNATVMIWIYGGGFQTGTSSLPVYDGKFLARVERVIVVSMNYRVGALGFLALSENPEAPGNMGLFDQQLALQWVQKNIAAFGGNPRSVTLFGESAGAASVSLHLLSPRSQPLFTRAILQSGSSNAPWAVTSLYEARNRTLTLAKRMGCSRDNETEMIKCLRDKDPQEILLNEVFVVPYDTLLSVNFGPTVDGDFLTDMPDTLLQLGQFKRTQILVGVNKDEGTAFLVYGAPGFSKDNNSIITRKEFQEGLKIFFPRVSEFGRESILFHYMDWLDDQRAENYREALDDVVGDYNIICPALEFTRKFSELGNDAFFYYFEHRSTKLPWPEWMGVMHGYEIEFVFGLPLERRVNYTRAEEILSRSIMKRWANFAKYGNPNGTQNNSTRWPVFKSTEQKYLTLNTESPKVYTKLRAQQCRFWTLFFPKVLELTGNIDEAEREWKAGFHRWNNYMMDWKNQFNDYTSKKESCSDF

T1 sequence (O42275 whole entry): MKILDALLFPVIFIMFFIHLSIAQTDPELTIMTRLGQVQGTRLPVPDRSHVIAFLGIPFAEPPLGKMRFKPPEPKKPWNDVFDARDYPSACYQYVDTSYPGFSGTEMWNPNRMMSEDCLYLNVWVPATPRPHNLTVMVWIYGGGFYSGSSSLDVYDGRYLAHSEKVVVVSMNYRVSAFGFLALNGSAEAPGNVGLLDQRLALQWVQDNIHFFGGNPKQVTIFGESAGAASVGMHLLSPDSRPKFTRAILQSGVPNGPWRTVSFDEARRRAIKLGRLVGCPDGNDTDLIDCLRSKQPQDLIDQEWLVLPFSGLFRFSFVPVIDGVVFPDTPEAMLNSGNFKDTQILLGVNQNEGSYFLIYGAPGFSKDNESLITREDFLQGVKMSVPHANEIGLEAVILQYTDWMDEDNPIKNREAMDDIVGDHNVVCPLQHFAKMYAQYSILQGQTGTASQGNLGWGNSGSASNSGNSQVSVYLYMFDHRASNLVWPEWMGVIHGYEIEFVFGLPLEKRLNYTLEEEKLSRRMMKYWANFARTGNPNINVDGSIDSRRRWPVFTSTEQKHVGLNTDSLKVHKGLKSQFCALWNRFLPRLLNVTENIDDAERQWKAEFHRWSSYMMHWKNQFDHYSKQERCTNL
Cholinesterase (Equus caballus), sequence (P81908 whole entry): as the sequence (P81908 whole entry) above

SMILES | efflux ratio at up to 75 µM [1] | IC50 (SH-SY5Y [2]) | Activity (SH-SY5Y [3]) | Papp A→B at up to 75 µM [4] | log K [5] | IC50 (Acetylcholinesterase [6]) | inhibition [7] | IC50 [8] | log(Kinetic_solubility) [9] | IC50 [10] | Papp B→A at up to 75 µM [11] | Activity (SH-SY5Y [12]) | Activity (SH-SY5Y [13]) | Activity (SH-SY5Y [14]) | Activity (SH-SY5Y [15]) | inhibition at 10 µM [16] | Ki (Acetylcholinesterase [17]) | solubility kinetic ([9]; Tris-HCl buffer, read-out: Kinetic_solubility) | IC50 (Cholinesterase)
Cc1c(C)c2ccc(OCC3CCCN(C)C3)cc2oc1=O.Cl (racemic) | 0.9 | 30000 nM | inactive | 22.3 ×10⁻⁶ cm/s | 1.14 | 800 nM | 19% | 137 nM | -3.67 | 9330 nM | 20.2 ×10⁻⁶ cm/s | Active | Active | inactive | Active | – | – | – | –
Cc1c(C)c2ccc(OCC3CCN(Cc4ccc(Cl)cc4)CC3)cc2oc1=O | – | – | – | – | – | 9570 nM | 19% | 614 nM | – | – | – | – | – | – | – | 37% | – | – | –
Cc1c(C)c2ccc(OCC3CCCN(Cc4cccc(Br)c4)C3)cc2oc1=O.Cl (racemic) | 2.56 | – | – | 0.84 ×10⁻⁶ cm/s | – | 1910 nM | – | 110 nM | – | 810 nM | 2.16 ×10⁻⁶ cm/s | – | – | – | – | – | – | – | –
Cc1c(C)c2ccc(OCC3CCCN(Cc4ccccc4)C3)cc2oc1=O.Cl (racemic) | 0.61 | 44000 nM | – | 24.3 ×10⁻⁶ cm/s | 2.01 | 1030 nM | – | – | -3.92 | 2810 nM | 14.8 ×10⁻⁶ cm/s | – | – | – | – | – | 1370 nM | 119 µM | 3410 nM
